These results are taken from ChEMBL document CHEMBL1122183, “Enhanced antitumor properties of 3'-(4-morpholinyl) and 3'-(4-methoxy-1-piperidinyl) derivatives of 3'-deaminodaunorubicin” (1982).

Each structure is given as a SMILES string. Several values for one entry are separate records, joined by “and”; a condition that tells them apart may be missing. Identical values can stand only once.

The test system of experiment [1] is L1210. Briefly: Concentration of drug necessary to reduce by 50% the incorporation of tritiated uridine in the RNA of actively growing L1210 cells. Format: functional, Mus musculus. The settings on record: read-out: ED50 (the source's name). Summed up: (§1)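 Actively growing L1210 cells. Drug first dissolved in Me2SO, giving 1% final Me2SO. Incorporation of [3H]thymidine into DNA and [3H]uridine into RNA measured. ED50 is the drug concentration that reduces incorporation by 50%.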

For experiment [2], the system named is Nucleic Acid. Briefly: Thermal denaturation temperature (Tm) of isolated calf thymus helical DNA was measured. The settings on record: Bos taurus. Format: functional. Summed up: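 Calf thymus DNA (P) 5.2 × 10^-5 M and drug 5.2 × 10^-6 M in 0.01 M phosphate buffer, pH 7, with EDTA and 5% final Me2SO. ΔTm is Tm of the DNA–drug complex minus Tm of DNA alone. Values <1 are read as insignificant binding.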

For experiment [3], the system named is P388. Briefly: Antitumor efficacy at optimal dose of compound was measured against P388 leukemia in mice. In kind it is functional, Mus musculus. Summed up: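 Mice inoculated ip with P388 cells on day 0, then dosed on days 5, 9 and 13 across a series of doses, under NCI protocols. % T/C is the ratio of mean survival time of treated to untreated mice ×100; T/C >120 taken as active. Values are averages of two tests, or one test where only one was run.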

Experiment [4] has as its system L1210. Kind of experiment: Concentration of drug necessary to reduce by 50% the incorporation of tritiated thymidine in the DNA of actively growing L1210 cells. In kind it is functional, Mus musculus. The settings on record: read-out: ED50 (the source's name). Summed up:
as §1

For experiment [5], the species on record is Mus musculus. Briefly: Percentage rate of O2 consumption by liver microsomes and NADPH in the presence compared to the rate in presence of doxorubicin. In kind it is functional. In short, it runs like this: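 Rate of O2 consumption by liver microsomes with NADPH measured with the analogue at a single drug concentration. Expressed as a percentage of the rate obtained with doxorubicin.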

Take `COc1cccc2c1C(=O)c1c(O)c3c(c(O)c1C2=O)C[C@@](O)(C(C)O)C[C@@H]3O[C@H]1C[C@H](N2CCCCC2)[C@H](O)[C@H](C)O1` (stereo partly specified): the EC50 was determined as 40 nM in experiment [1] (Mus musculus, L1210) and 620 nM in experiment [4] (Mus musculus, L1210). Further, the ΔTm in experiment [2] turned out to be 12.9 °C. The same molecule came in with a T/C in experiment [3] of 162%.

On to `COc1cccc2c1C(=O)c1c(O)c3c(c(O)c1C2=O)C[C@@](O)(C(C)O)C[C@@H]3O[C@H]1C[C@H](N2CCC(OC)CC2)[C@H](O)[C@H](C)O1` (stereo partly specified), for which the EC50 in experiment [1] (Mus musculus, L1210) is 80 nM; in experiment [4] (Mus musculus, L1210) it was 580 nM. Moreover, in experiment [2], the ΔTm is 9.5 °C. The T/C in experiment [3] is 199%. In addition, the O2 consumption in experiment [5] amounted to 64%.

As for `COc1cccc2c1C(=O)c1c(O)c3c(c(O)c1C2=O)C[C@@](O)(C(C)=O)C[C@@H]3OC1CC(NC2CCOCC2)C(O)C(C)O1` (stereo partly specified), the EC50 was 610 nM in experiment [1] (Mus musculus, L1210) and 2000 nM in experiment [4] (Mus musculus, L1210). In experiment [2], the shift in melting temperature (ΔTm) turned out to be 4 °C. For the same molecule, the T/C in experiment [3] was determined as 136%. Also, in experiment [5], the O2 consumption was determined as 68%.

For `COc1cccc2c1C(=O)c1c(O)c3c(c(O)c1C2=O)C[C@@](O)(C(C)=O)C[C@@H]3OC1CC(N2CCC(OC)CC2)C(O)C(C)O1` (stereo partly specified), the EC50 in experiment [1] (Mus musculus, L1210) was found to be 120 nM; in experiment [4] (Mus musculus, L1210) it was 630 nM. Besides, in experiment [2], the ΔTm stood at 13.3 °C. For the same molecule, the T/C in experiment [3] came out at 199%. The O2 consumption in experiment [5] was 82%.

As to `COc1cccc2c1C(=O)c1c(O)c3c(c(O)c1C2=O)C[C@@](O)(C(C)=O)C[C@@H]3OC1CC(NC2CCCCC2)C(O)C(C)O1` (stereo partly specified), the EC50 in experiment [1] (Mus musculus, L1210) was found to be 16000 nM; in experiment [4] (Mus musculus, L1210), 64000 nM. Moreover, the thermal shift (ΔTm) in experiment [2] came to 0.7 °C. In experiment [5], the O2 consumption came out at 57%.

As to `COc1cccc2c1C(=O)c1c(O)c3c(c(O)c1C2=O)C[C@@](O)(C(=O)CO)C[C@@H]3O[C@H]1C[C@H](N)[C@H](O)[C@H](C)O1` [DOXORUBICIN], the EC50 was determined as 580 nM in experiment [1] (Mus musculus, L1210) and 1500 nM in experiment [4] (Mus musculus, L1210). The shift in melting temperature (ΔTm) in experiment [2] is 13.4 °C. This molecule also displayed a T/C in experiment [3] of 160%. Besides, in experiment [5], the O2 consumption turned out to be 100%.

Consider `COc1cccc2c1C(=O)c1c(O)c3c(c(O)c1C2=O)C[C@@](O)(C(C)=O)C[C@@H]3O[C@H]1C[C@H](N)[C@H](O)[C@H](C)O1` [DAUNORUBICIN], for which the EC50 in experiment [1] (Mus musculus, L1210) turned out to be 330 nM; in experiment [4] (Mus musculus, L1210), 660 nM. The T/C in experiment [3] is given as 130%.

In the case of `COc1cccc2c1C(=O)c1c(O)c3c(c(O)c1C2=O)C[C@@](O)(C(C)=O)C[C@@H]3OC1CC(N2CCOCC2)C(O)C(C)O1` (stereo partly specified), the EC50 in experiment [1] was 100 nM and 14 nM; in experiment [4] it was 760 nM and 340 nM. Also, the ΔTm in experiment [2] was 6.1 °C. In addition, in experiment [3], the T/C was found to be 166%. For the same molecule, the O2 consumption in experiment [5] was 25%.

On to `COc1cccc2c1C(=O)c1c(O)c3c(c(O)c1C2=O)C[C@@](O)(C(C)O)C[C@@H]3O[C@H]1C[C@H](N2CCOCC2)[C@H](O)[C@H](C)O1` (stereo partly specified), for which the EC50 stood at 530 nM in experiment [1] (Mus musculus, L1210) and 2200 nM in experiment [4] (Mus musculus, L1210). Further, the ΔTm in experiment [2] came to 4.1 °C. The T/C in experiment [3] came out at 153%. Besides, the O2 consumption in experiment [5] is 29%.

For the molecule `COc1cccc2c1C(=O)c1c(O)c3c(c(O)c1C2=O)C[C@@](O)(C(C)=O)C[C@@H]3OC1CC(N2CCCCC2)C(O)C(C)O1` (stereo partly specified), the EC50 in experiment [1] (Mus musculus, L1210) was 50 nM; in experiment [4] (Mus musculus, L1210), 500 nM. The ΔTm in experiment [2] came to 16.8 °C. Moreover, the T/C in experiment [3] is on record as 177%. Besides, the O2 consumption in experiment [5] came to 8%.

In general, ΔTm refers to the shift of the melting midpoint relative to a reference. As a reminder, the T/C is the ratio of treated to control.
